The target of data set [1] is T1, Corticotropin-releasing factor receptor 1 (Homo sapiens, UniProt P34998).
T1 sequence (P34998 whole entry): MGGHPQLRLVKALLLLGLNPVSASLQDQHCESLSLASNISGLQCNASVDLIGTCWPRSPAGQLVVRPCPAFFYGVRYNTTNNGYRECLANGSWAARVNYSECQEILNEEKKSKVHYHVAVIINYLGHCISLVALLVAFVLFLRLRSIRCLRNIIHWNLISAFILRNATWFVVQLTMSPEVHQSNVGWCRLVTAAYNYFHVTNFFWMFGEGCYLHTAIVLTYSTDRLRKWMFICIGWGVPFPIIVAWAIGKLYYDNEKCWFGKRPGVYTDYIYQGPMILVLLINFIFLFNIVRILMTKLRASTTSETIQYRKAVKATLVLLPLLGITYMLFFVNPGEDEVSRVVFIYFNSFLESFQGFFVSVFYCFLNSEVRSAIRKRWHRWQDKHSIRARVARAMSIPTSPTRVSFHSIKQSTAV
The data set is described as follows: Antagonist activity at human recombinant CRF1 receptor. The class given is functional.

A short description of data set [2]: Metabolic stability in human liver microsome assessed as maximum bioavailability. As to conditions: liver microsomes, read-out: Max Achievable Bioavailability. It counts as ADME.
For data set [3], the system named is Rattus norvegicus. The data set is described as follows: AUC (0 to 24 hrs) in rat at 10 mg/kg, po. It counts as ADME, organism-based, Plasma. More on the design: time < 24 hr, dose 10 mg/kg, route oral. As to conditions: in vivo. The procedure, abridged: (§1)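 Rats were given a single oral dose of 10 mg/kg and followed for 24 h. Plasma exposure was expressed as AUC0–24 and oral bioavailability was determined. Brain and plasma levels were measured 1 h post-dose to give the brain/plasma ratio.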

Data set [4] in a line: Ratio of drug uptake in brain to plasma in rat at 10 mg/kg, po. It counts as ADME, organism-based. More on the design: dose 10 mg/kg, route oral. The following applies: brain and plasma, read-out: BPR. The procedure, abridged: as §1
The nature of data set [5]: Volume of distribution in rat at 5 mg/kg, iv after 72 hrs. On the set-up: dose 5 mg/kg, route intravenous. The following applies: in vivo. It counts as ADME, organism-based. The procedure, abridged:
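Rats received a single intravenous dose of 5 mg/kg in a 72 h pharmacokinetic study. Clearance and volume of distribution at steady state (Vdss) were derived.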

One may read the Ki as a measure of affinity in units of concentration, obtained from inhibition or displacement. As for `COc1ccc(-c2c(C)nn3c(NCc4nc(C)no4)cc(C)nc23)c(C)c1`, the Ki in data set [1] is 0.0631 µM. In the case of `CCN(Cc1nc(C)no1)c1cc(C)nc2c(-c3ccc(OC)cc3C)c(C)nn12`, the Ki in data set [1] is 0.00501 µM. Moreover, the Fh in data set [2] amounted to 17%. As to `COc1ccc(-c2c(C)nn3c(NC(C)Cc4nc(C)no4)cc(C)nc23)c(C)c1` (stereo not given), the Ki in data set [1] was 0.0316 µM. In data set [2], the Fh amounted to 32%. As to `CCC(Nc1cc(C)nc2c(-c3ccc(OC)cc3C)c(C)nn12)c1nnc(C)o1` (stereo not given), in data set [1], the Ki was 0.1 µM. Further, the Fh in data set [2] worked out at 64%.

Take `COc1ccc(-c2c(C)nn3c(NC(C)Cc4nnc(C)o4)cc(C)nc23)c(C)c1` (stereo not given): in data set [1], the inhibition constant (Ki) was 0.251 µM. In the case of `COc1ccc(-c2c(C)nn3c(NC(C)Cc4noc(C)n4)cc(C)nc23)c(C)c1` (stereo not given), the Ki in data set [1] was 0.0794 µM. Besides, the Fh in data set [2] came out at 26%.

For `CCC(Nc1cc(C)nc2c(-c3ccc(OC)cc3OC)c(C)nn12)c1nc(C)no1` (stereo not given), the Ki in data set [1] was 0.0501 µM.

`CCCN(CCC)c1cc(C)nc2c(-c3cnc(N(C)C)cc3C)c(C)nn12`: the Fh in data set [2] was determined as 17%. As usually defined, the AUC is the area under the concentration-time curve, a measure of exposure. Read a high AUC as high exposure. One may read the Vd as a proportionality between amount in the body and measured concentration, not a real space. A high value points to extensive tissue distribution. In data set [3], `CC[C@H](Nc1cc(C)nc2c(-c3ccc(OC)cc3C)c(C)nn12)c1nc(C)no1` [VERUCERFONT] yielded an AUC of 3.13 µg·h/mL. The Kp in data set [4] stood at 1.6. In addition, in data set [5], the Vd came to 7.5 L/kg.

Source of the values: ChEMBL document CHEMBL1287801, “Discovery of NBI-77860/GSK561679, a potent corticotropin-releasing factor (CRF1) receptor antagonist with improved pharmacokinetic properties” (Bioorg Med Chem Lett, 2010).
